# Experimental data from ChEMBL document CHEMBL1127626, “Synthesis and molecular modeling of 1-phenyl-1,2,3,4-tetrahydroisoquinolines and related 5,6,8,9-tetrahydro-13bH-dibenzo[a,h]quinolizines as D1 dopamine antagonists” (J Med Chem, 1994).
# Where “and” joins values, the source holds several entries; their conditions need not be identical. Identical values can stand only once.
# What was measured:
# [1] = molecular target: T1, D(1A) dopamine receptor (Rattus norvegicus, UniProt P18901); test: Binding affinity against dopamine receptor D1
# [2] = molecular target: Dopamine receptors; D1 & D2 (Rattus norvegicus) (UniProt P18901+P61169); test: Selectivity for D1 receptor was determined as the ratio of Ki (D2) to that of Ki (D1); format: protein assay
# Summary of the method: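 D2 used 0.02 nM [3H]spiperone with 50 nM ketanserin; D1 used 0.25 nM [3H]SCH23390. IC50 from Hill plot linear regression, converted to Ki via Cheng-Prusoff.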
# [3] = molecular target: T2, D(2) dopamine receptor (Rattus norvegicus, UniProt P61169); test: Binding affinity towards dopamine […] receptor using [3H]spiperone was determined in rat striatal membranes; format: cell membranes, Striatum, Membrane
# [4] = molecular target: T1, D(1A) dopamine receptor; test: Binding affinity towards dopamine receptor D1 using [3H]SCH-23390 was determined in rat striatal membranes; format: cell membranes, Striatum, Membrane
# [5] = molecular target: T2, D(2) dopamine receptor; test: Binding affinity against dopamine (D2) receptor
# Summary of the method: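 Competition with 0.02 nM [3H]spiperone plus 50 nM ketanserin to mask 5-HT2 sites; chlorpromazine defines nonspecific. 37 °C 15 min, glass-fiber filtration. IC50 from Hill plot linear regression, Ki by Cheng-Prusoff; mean ± SEM.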
# T1 sequence (P18901 whole entry): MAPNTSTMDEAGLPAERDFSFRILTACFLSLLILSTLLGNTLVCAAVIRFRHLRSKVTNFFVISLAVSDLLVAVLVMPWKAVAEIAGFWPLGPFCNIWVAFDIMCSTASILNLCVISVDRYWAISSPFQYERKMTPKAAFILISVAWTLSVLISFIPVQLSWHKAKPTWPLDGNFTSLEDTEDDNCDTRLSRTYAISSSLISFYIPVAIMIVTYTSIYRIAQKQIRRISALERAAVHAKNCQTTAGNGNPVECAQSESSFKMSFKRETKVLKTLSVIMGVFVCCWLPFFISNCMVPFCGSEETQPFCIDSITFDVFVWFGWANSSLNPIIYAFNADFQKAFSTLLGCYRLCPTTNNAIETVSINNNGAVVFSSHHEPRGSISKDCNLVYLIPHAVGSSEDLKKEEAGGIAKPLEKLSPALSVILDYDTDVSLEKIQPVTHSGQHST
# T2 sequence (P61169 whole entry): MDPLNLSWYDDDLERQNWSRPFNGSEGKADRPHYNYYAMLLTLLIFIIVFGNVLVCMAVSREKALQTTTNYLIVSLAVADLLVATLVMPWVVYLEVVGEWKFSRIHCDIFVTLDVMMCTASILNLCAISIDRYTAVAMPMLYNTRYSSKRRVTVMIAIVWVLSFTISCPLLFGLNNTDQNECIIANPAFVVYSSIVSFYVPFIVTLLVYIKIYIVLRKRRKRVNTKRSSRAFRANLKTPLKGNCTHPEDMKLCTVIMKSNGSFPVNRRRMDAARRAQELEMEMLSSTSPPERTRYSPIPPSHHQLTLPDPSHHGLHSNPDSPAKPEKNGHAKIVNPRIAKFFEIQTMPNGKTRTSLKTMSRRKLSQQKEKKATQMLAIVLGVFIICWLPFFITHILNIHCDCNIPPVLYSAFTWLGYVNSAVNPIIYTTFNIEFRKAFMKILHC
Ki [1],Ratio [2],Ki [3] [nM],Ki [4] [nM],Ki [5] [nM],Log Ki [1],Compound
178 nM,10.6,–,179,1910,–,CCCN1CCc2cc(Cl)c(O)cc2C1c1ccccc1 (racemic)
141 nM,–,> 3000,138,–,–,CN1Cc2ccccc2C2c3cc(O)c(Br)cc3CCC21 (racemic)
417 nM,–,> 5000,830,–,–,Oc1cc2c(cc1Cl)CCN1CCc3ccccc3C21 (racemic)
6.61 nM,43.4,–,–,19500,–,CN1CCc2cc(Cl)c(O)cc2[C@H]1c1ccccc1
1380 nM,–,> 5000,2700,–,–,Oc1cc2c(cc1O)C1c3ccccc3CCN1CC2 (racemic)
> 10000 nM,–,> 5000,> 5000,–,–,CN1CCc2ccc(O)cc2C1c1ccccc1 (racemic)
141 nM,35.4,–,743,3720,–,Oc1cc2c(cc1Cl)CCNC2c1ccccc1 (racemic)

# The next lines start with the molecule.
Compound,Ki [1],Ratio [2],Ki [3] [nM],Ki [4] [nM],Ki [5] [nM],Log Ki [1]
CN1Cc2cc(Cl)c(O)cc2C(c2ccccc2)C1 (racemic),178 nM and 87.1 nM,3,–,–,–,–
CN1CCc2cc(Br)c(O)cc2[C@H]1c1ccccc1,8.32 nM,–,> 5000,> 5000,–,–
Oc1cc2c(cc1Cl)CNCC2c1ccccc1 (racemic),282 nM,6.4,–,–,–,–
CN1CCc2cc(Cl)c(O)cc2[C@@H]1c1ccccc1,9.12 nM,206,–,–,–,-8.04
CN1CCc2cc(Br)c(O)cc2[C@@H]1c1ccccc1,8.32 nM,157,1300,8.3,1320,–
CN1CCc2cc(Cl)c(O)cc2C1Cc1ccccc1 (racemic),–,5.39,–,–,–,–
CN1CCc2cc(O)ccc2[C@H]1c1ccccc1,> 10000 nM,–,> 5000,> 5000,–,–
CN1CCc2cc(O)c(O)cc2C1c1ccccc1 (racemic),186 nM,1.27,290,370,295,–
